Publication PMC6061410 (Clinical Drug Investigation, 2018)
“Also recorded” adds a separate entry of the source.

System: healthy young and healthy elderly subjects
Experiment: Safety and tolerability
Type: in vivo, human
In short: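 Adverse events were recorded by system organ class and preferred term in the treated set. This was 84 healthy young or elderly subjects randomised 3:1 to oral drug or placebo over 14 days, across seven ascending dose groups with a safety review before each escalation. Changes were assessed against the last pre-dose baseline measurement.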

Q: Which “intensity of treatment-emergent AEs” value (all dose groups) does the source give for `C[C@@H](Oc1ccc(S(C)(=O)=O)cc1C(=O)N1C[C@@H]2C[C@]2(c2cc(C(F)(F)F)on2)C1)C(F)(F)F` [BI 425809] here?
A: mild-to-moderate; also recorded: mild or moderate

Q: And the “intensity of eye disorders” value (both age groups)?
A: mild

Q: What about the “subjects who reported one or more AEs” value (elderly subjects receiving the active drug) of the same molecule?
A: 88.9%

Q: What about the “subjects with drug-related AEs” value (elderly subjects who received BI 425809) of the same molecule?
A: 77.8%

Q: What about the Back pain (elderly, 25 mg QD) of the same molecule?
A: 1 (11.1) n (%)

Q: What about the Constipation (elderly, 25 mg QD) of the same molecule?
A: 0 (–) n (%)

Q: And the Dizziness (elderly, 25 mg QD)?
A: 1 (11.1) n (%)

Q: And the Eye disorders (elderly, 25 mg QD)?
A: 1 (11.1) n (%)

Q: And the Folliculitis (elderly, 25 mg QD)?
A: 2 (22.2) n (%)

Q: What about the Gastrointestinal disorders (elderly, 25 mg QD) of the same molecule?
A: 6 (66.7) n (%)

Q: What about the “General disorders and administration site conditions” value (elderly, 25 mg QD) of the same molecule?
A: 2 (22.2) n (%)

Q: What about the Hard faeces (elderly, 25 mg QD) of the same molecule?
A: 2 (22.2) n (%)

Q: What about the Headache (elderly, 25 mg QD) of the same molecule?
A: 1 (11.1) n (%)

Q: And the Infections and infestations (elderly, 25 mg QD)?
A: 3 (33.3) n (%)

Q: What about the “Injury, poisoning and procedural complications” value (elderly, 25 mg QD) of the same molecule?
A: 2 (22.2) n (%)

Q: What about the “Musculoskeletal and connective tissue disorders” value (elderly, 25 mg QD) of the same molecule?
A: 1 (11.1) n (%)

Q: And the Nasopharyngitis (elderly, 25 mg QD)?
A: 1 (11.1) n (%)

Q: And the Nausea (elderly, 25 mg QD)?
A: 1 (11.1) n (%)

Q: What about the Nervous system disorder (elderly, 25 mg QD) of the same molecule?
A: 2 (22.2) n (%)

Q: And the Psychiatric disorders (elderly, 25 mg QD)?
A: 2 (22.2) n (%)

Q: And the “Subjects with AEs leading to study discontinuation” value (from here on “Subjects with AEs leading”) (elderly, 25 mg QD)?
A: 0 (–) n (%)

Q: And the “Subjects with investigator-defined drug-related AEs” value (elderly, 25 mg QD)?
A: 6 (66.7) n (%)

Q: What about the “Total with AEs” value (elderly, 25 mg QD) of the same molecule?
A: 8 (88.9) n (%)

Q: And the Venepuncture site haematoma (elderly, 25 mg QD)?
A: 1 (11.1) n (%)

Q: And the Vomiting (elderly, 25 mg QD)?
A: 1 (11.1) n (%)

Q: What about the Back pain (elderly, 50 mg QD) of the same molecule?
A: 1 (11.1) n (%)

Q: And the Constipation (elderly, 50 mg QD)?
A: 4 (44.4) n (%)

Q: What about the Dizziness (elderly, 50 mg QD) of the same molecule?
A: 2 (22.2) n (%)

Q: And the Eye disorders (elderly, 50 mg QD)?
A: 1 (11.1) n (%)

Q: And the Folliculitis (elderly, 50 mg QD)?
A: 1 (11.1) n (%)

Q: What about the Gastrointestinal disorders (elderly, 50 mg QD) of the same molecule?
A: 5 (55.6) n (%)

Q: And the “General disorders and administration site conditions” value (elderly, 50 mg QD)?
A: 4 (44.4) n (%)

Q: What about the Hard faeces (elderly, 50 mg QD) of the same molecule?
A: 0 (–) n (%)

Q: What about the Headache (elderly, 50 mg QD) of the same molecule?
A: 1 (11.1) n (%)

Q: And the Infections and infestations (elderly, 50 mg QD)?
A: 3 (33.3) n (%)

Q: What about the “Injury, poisoning and procedural complications” value (elderly, 50 mg QD) of the same molecule?
A: 0 (–) n (%)

Q: And the “Musculoskeletal and connective tissue disorders” value (elderly, 50 mg QD)?
A: 2 (22.2) n (%)

Q: And the Nasopharyngitis (elderly, 50 mg QD)?
A: 1 (11.1) n (%)

Q: What about the Nausea (elderly, 50 mg QD) of the same molecule?
A: 1 (11.1) n (%)

Q: And the Nervous system disorder (elderly, 50 mg QD)?
A: 3 (33.3) n (%)

Q: And the Psychiatric disorders (elderly, 50 mg QD)?
A: 2 (22.2) n (%)

Q: And the “Subjects with AEs leading” value (elderly, 50 mg QD)?
A: 1 (11.1) n (%)

Q: What about the “Subjects with investigator-defined drug-related AEs” value (elderly, 50 mg QD) of the same molecule?
A: 8 (88.9) n (%)

Q: What about the “Total with AEs” value (elderly, 50 mg QD) of the same molecule?
A: 8 (88.9) n (%)

Q: What about the Venepuncture site haematoma (elderly, 50 mg QD) of the same molecule?
A: 4 (44.4) n (%)

Q: What about the Vomiting (elderly, 50 mg QD) of the same molecule?
A: 1 (11.1) n (%)

Q: And the Back pain (elderly, Total BI n = 18)?
A: 2 (11.1) n (%)

Q: And the Constipation (elderly, Total BI n = 18)?
A: 4 (22.2) n (%)

Q: And the Dizziness (elderly, Total BI n = 18)?
A: 3 (16.7) n (%)

Q: And the Eye disorders (elderly, Total BI n = 18)?
A: 2 (11.1) n (%)

Q: What about the Folliculitis (elderly, Total BI n = 18) of the same molecule?
A: 3 (16.7) n (%)

Q: What about the Gastrointestinal disorders (elderly, Total BI n = 18) of the same molecule?
A: 11 (61.1) n (%)

Q: And the “General disorders and administration site conditions” value (elderly, Total BI n = 18)?
A: 6 (33.3) n (%)

Q: And the Hard faeces (elderly, Total BI n = 18)?
A: 2 (11.1) n (%)

Q: What about the Headache (elderly, Total BI n = 18) of the same molecule?
A: 2 (11.1) n (%)

Q: What about the Infections and infestations (elderly, Total BI n = 18) of the same molecule?
A: 6 (33.3) n (%)

Q: What about the “Injury, poisoning and procedural complications” value (elderly, Total BI n = 18) of the same molecule?
A: 2 (11.1) n (%)

Q: And the “Musculoskeletal and connective tissue disorders” value (elderly, Total BI n = 18)?
A: 3 (16.7) n (%)

Q: What about the Nasopharyngitis (elderly, Total BI n = 18) of the same molecule?
A: 2 (11.1) n (%)

Q: What about the Nausea (elderly, Total BI n = 18) of the same molecule?
A: 2 (11.1) n (%)

Q: What about the Nervous system disorder (elderly, Total BI n = 18) of the same molecule?
A: 5 (27.8) n (%)

Q: And the Psychiatric disorders (elderly, Total BI n = 18)?
A: 4 (22.2) n (%)

Q: What about the “Subjects with AEs leading” value (elderly, Total BI n = 18) of the same molecule?
A: 1 (5.6) n (%)

Q: What about the “Subjects with investigator-defined drug-related AEs” value (elderly, Total BI n = 18) of the same molecule?
A: 14 (77.8) n (%)

Q: And the “Total with AEs” value (elderly, Total BI n = 18)?
A: 16 (88.9) n (%)

Q: What about the Vomiting (elderly, Total BI n = 18) of the same molecule?
A: 2 (11.1) n (%)

Q: What about the “dose dependency of AEs” value (frequency of subjects with drug-related AE across treatment groups) of the same molecule?
A: no dose dependency was observed; also recorded: not dose dependent

Q: And the tolerability (multiple doses 10–75 mg QD or 75 mg BID (young), 25 or 50 mg QD (elderly))?
A: generally well tolerated

Q: And the “serious AEs” value (part 1, all dose groups)?
A: no serious adverse events occurred; also recorded: no serious AEs were reported

Q: What about the “subjects who experienced one or more AEs” value (young subjects, part 1, active-treatment arm) of the same molecule?
A: 66.7%

Q: And the “subjects with drug-related AEs” value (young subjects, part 1, receiving BI 425809)?
A: 60.0%

Q: And the Dizziness (young, part 1, 10 mg QD)?
A: 1 (11.1) n (%)

Q: What about the Eye disorders (young, part 1, 10 mg QD) of the same molecule?
A: 0 (–) n (%)

Q: And the Gastrointestinal disorders (young, part 1, 10 mg QD)?
A: 0 (–) n (%)

Q: And the “General disorders and administration site conditions” value (young, part 1, 10 mg QD)?
A: 0 (–) n (%)

Q: And the Headache (young, part 1, 10 mg QD)?
A: 3 (33.3) n (%)

Q: What about the Infections and infestations (young, part 1, 10 mg QD) of the same molecule?
A: 1 (11.1) n (%)

Q: What about the Insomnia (young, part 1, 10 mg QD) of the same molecule?
A: 0 (–) n (%)

Q: What about the “Musculoskeletal and connective tissue disorders” value (young, part 1, 10 mg QD) of the same molecule?
A: 1 (11.1) n (%)

Q: What about the Nasopharyngitis (young, part 1, 10 mg QD) of the same molecule?
A: 0 (–) n (%)

Q: What about the Nervous system disorder (young, part 1, 10 mg QD) of the same molecule?
A: 4 (44.4) n (%)

Q: What about the Ocular discomfort (young, part 1, 10 mg QD) of the same molecule?
A: 0 (–) n (%)

Q: What about the Psychiatric disorders (young, part 1, 10 mg QD) of the same molecule?
A: 0 (–) n (%)

Q: And the “Subjects with AEs leading” value (young, part 1, 10 mg QD)?
A: 0 (–) n (%)

Q: What about the “Subjects with investigator-defined drug-related AEs” value (young, part 1, 10 mg QD) of the same molecule?
A: 4 (44.4) n (%)

Q: What about the “Total with AEs” value (young, part 1, 10 mg QD) of the same molecule?
A: 5 (55.6) n (%)

Q: What about the Vision blurred (young, part 1, 10 mg QD) of the same molecule?
A: 0 (–) n (%)

Q: What about the Dizziness (young, part 1, 25 mg QD) of the same molecule?
A: 0 (–) n (%)

Q: And the Eye disorders (young, part 1, 25 mg QD)?
A: 2 (22.2) n (%)
